# Measurements taken from ChEMBL document CHEMBL2040849, “Synthesis and antimicrobial evaluation of 3-methanone-6-substituted-benzofuran derivatives” (2012).
# Assays:
# Type in all cases: functional
# Staphylococcus aureus [1] = assay: Antibacterial activity against Staphylococcus aureus ATCC 29213 after 24 hrs by microtiter broth dilution method; settings: ATCC 29213, 24 h
# Outline: (§1)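 Compounds dissolved in DMSO and serially diluted by microtiter broth dilution following NCCLS guidance. Plates incubated at 37 °C for 24 h. MIC80 (ug/mL) taken as the lowest concentration inhibiting visible growth. Ceftazidime, cefotaxime, cefradine and sodium penicillin served as reference drugs.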
# Pseudomonas aeruginosa = assay: Antibacterial activity against Pseudomonas aeruginosa ATCC 49189 after 24 hrs by microtiter broth dilution method; settings: ATCC 49189, 24 h; outline: as §1
# Staphylococcus aureus [2] = assay: Antibacterial activity against methicillin-resistant Staphylococcus aureus ATCC 700699 after 24 hrs by microtiter broth dilution method; settings: ATCC 700699, 24 h
# Outline: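 Compounds dissolved in DMSO and serially diluted in microtiter broth following NCCLS guidance. Plates were incubated at 37 °C for 24 h. MIC80 was read as the lowest concentration inhibiting visible growth of the organism, in µg/mL.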
# Escherichia coli = assay: Antibacterial activity against Escherichia coli ATCC 11303 after 24 hrs by microtiter broth dilution method; settings: ATCC 11303, 24 h; outline: as §1
# Bacillus subtilis = assay: Antibacterial activity against Bacillus subtilis ATCC 33712 after 24 hrs by microtiter broth dilution method; settings: ATCC 33712, 24 h; outline: as §1
SMILES,MIC80 (Staphylococcus aureus [1]),MIC80 (Pseudomonas aeruginosa),MIC80 (Staphylococcus aureus [2]),MIC80 (Escherichia coli),MIC80 (Bacillus subtilis)
Oc1ccc2cc(-c3ccccc3)oc2c1,6.25 µg/mL,0.78 µg/mL,1.56 µg/mL,6.25 µg/mL,3.12 µg/mL
COc1cc(NCc2c(-c3ccccc3)oc3cc(OCCc4nc(-c5ccccc5)oc4C)ccc23)cc(OC)c1OC,> 200 µg/mL,> 200 µg/mL,> 200 µg/mL,> 200 µg/mL,> 200 µg/mL
CC(=O)c1c(-c2ccc(C)o2)oc2cc(O)ccc12,6.25 µg/mL,12.5 µg/mL,6.25 µg/mL,12.5 µg/mL,12.5 µg/mL
Cc1ccc(-c2cc3ccc(O)cc3o2)o1,1.56 µg/mL,0.78 µg/mL,3.12 µg/mL,3.12 µg/mL,1.56 µg/mL
c1ccc(COc2ccc3cc(-c4ccccc4)oc3c2)cc1,100 µg/mL,100 µg/mL,> 200 µg/mL,> 200 µg/mL,100 µg/mL
CC(C)(O/N=C(\C(=O)N[C@@H]1C(=O)N2C(C(=O)[O-])=C(C[n+]3ccccc3)CS[C@H]12)c1csc(N)n1)C(=O)O [CEFTAZIDIME],0.78 µg/mL,12.5 µg/mL,12.5 µg/mL,> 200 µg/mL,6.25 µg/mL
CC1(C)S[C@@H]2[C@H](NC(=O)Cc3ccccc3)C(=O)N2[C@H]1C(=O)[O-].[Na+] [PENICILLIN G SODIUM],3.12 µg/mL,,3.12 µg/mL,0.78 µg/mL,< 0.39 µg/mL
Cc1ccc(-c2cc3ccc(OCc4ccccc4)cc3o2)o1,> 200 µg/mL,> 200 µg/mL,12.5 µg/mL,> 200 µg/mL,> 200 µg/mL
CO/N=C(\C(=O)N[C@@H]1C(=O)N2C(C(=O)O)=C(COC(C)=O)CS[C@H]12)c1csc(N)n1 [CEFOTAXIME],3.12 µg/mL,,3.12 µg/mL,> 200 µg/mL,0.78 µg/mL
Cc1ccc(-c2oc3cc(OCCc4nc(-c5ccccc5)oc4C)ccc3c2C(=O)c2ccc(C(F)(F)F)cc2)o1,> 200 µg/mL,> 200 µg/mL,> 200 µg/mL,> 200 µg/mL,> 200 µg/mL
CC1=C(C(=O)O)N2C(=O)[C@@H](NC(=O)[C@H](N)C3=CCC=CC3)[C@H]2SC1 [CEPHRADINE],> 200 µg/mL,> 200 µg/mL,> 200 µg/mL,25 µg/mL,50 µg/mL
COc1ccc(-c2oc3cc(OCCc4nc(-c5ccccc5)oc4C)ccc3c2C(=O)/C=C/c2cc(OC)c(OC)c(OC)c2)cc1,> 200 µg/mL,> 200 µg/mL,> 200 µg/mL,> 200 µg/mL,> 200 µg/mL
Cc1oc(-c2ccccc2)nc1CCOc1ccc2cc(-c3ccccc3)oc2c1,> 200 µg/mL,> 200 µg/mL,> 200 µg/mL,> 200 µg/mL,> 200 µg/mL
COc1cc(/N=C/c2c(-c3ccccc3)oc3cc(OCCc4nc(-c5ccccc5)oc4C)ccc23)cc(OC)c1OC,3.12 µg/mL,> 200 µg/mL,> 200 µg/mL,> 200 µg/mL,> 200 µg/mL
COc1ccc(-c2cc3ccc(O)cc3o2)cc1,1.56 µg/mL,1.56 µg/mL,0.78 µg/mL,3.12 µg/mL,1.56 µg/mL
COc1ccc(-c2cc3ccc(OCc4ccccc4)cc3o2)cc1,> 200 µg/mL,> 200 µg/mL,> 200 µg/mL,> 200 µg/mL,> 200 µg/mL
CC(=O)c1c(-c2ccc(C)o2)oc2cc(OCCc3nc(-c4ccccc4)oc3C)ccc12,> 200 µg/mL,> 200 µg/mL,> 200 µg/mL,> 200 µg/mL,> 200 µg/mL
COc1ccc(-c2oc3cc(OCCc4nc(-c5ccccc5)oc4C)ccc3c2C(C)=O)cc1,> 200 µg/mL,> 200 µg/mL,> 200 µg/mL,> 200 µg/mL,> 200 µg/mL
Cc1ccc(-c2oc3cc(OCCc4nc(-c5ccccc5)oc4C)ccc3c2C(=O)c2ccco2)o1,> 200 µg/mL,> 200 µg/mL,> 200 µg/mL,> 200 µg/mL,> 200 µg/mL
COc1cc(C(=O)c2c(-c3ccc(C)o3)oc3cc(OCCc4nc(-c5ccccc5)oc4C)ccc23)cc(OC)c1OC,12.5 µg/mL,> 200 µg/mL,> 200 µg/mL,> 200 µg/mL,> 200 µg/mL
COc1ccc(-c2cc3ccc(OCCc4nc(-c5ccccc5)oc4C)cc3o2)cc1,> 200 µg/mL,> 200 µg/mL,> 200 µg/mL,> 200 µg/mL,50 µg/mL
